Hits are enriched below; roughly 1.9% of the tested compounds scored in any of these assays.
Ecoli rRNA inh – selective bacterial rRNA inhibition in E. coli | E. coli WT GFP vs humanized-ribosome RFP mutants, fluorescence, 24 h; stronger effect = lower value; DMSO median 0, no signal -100 | GFP signal change (wild-type ribosome), % (test concentration not listed) | actives 1.6% (n = 350,000);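 active means significant combined selectivity score with lowered wild-type GFP, culture density cut under 30%, mutant RFP and density less affected; inactive means any of these conditions unmet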
RAD52 inh – blocks human RAD52 DNA annealing. P43351. recombinant RAD52 DNA annealing, FRET fluorescence. inhibition, % at 18.7 µM. actives 0.46% (n = 360,000). AID 651710;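 active means every replicate showing at least 50% inhibition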
Target sequence (P43351 whole entry, looked up): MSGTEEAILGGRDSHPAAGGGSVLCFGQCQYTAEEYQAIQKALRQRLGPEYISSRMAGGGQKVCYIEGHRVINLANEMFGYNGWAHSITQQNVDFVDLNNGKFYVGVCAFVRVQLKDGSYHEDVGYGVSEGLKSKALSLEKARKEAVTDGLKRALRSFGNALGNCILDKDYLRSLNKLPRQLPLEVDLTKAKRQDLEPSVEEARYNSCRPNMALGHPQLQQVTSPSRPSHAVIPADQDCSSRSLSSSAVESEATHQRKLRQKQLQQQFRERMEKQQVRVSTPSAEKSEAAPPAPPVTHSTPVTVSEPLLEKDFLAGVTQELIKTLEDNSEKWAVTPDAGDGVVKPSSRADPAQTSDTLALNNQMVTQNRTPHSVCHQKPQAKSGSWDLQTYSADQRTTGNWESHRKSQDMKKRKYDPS
Cneo AK release – Cryptococcus neoformans lysis via adenylate kinase release. C. neoformans lysis, adenylate kinase release luminescence, 4 h; normalised: neutral wells 0, clomiphene wells 100. lysis activity, % at 15 µM. actives 0.2% (n = 360,000);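 active means mean lysis activity across replicates of at least 80%, whatever share of replicates individually reach that level; inactive means mean lysis activity below 80%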
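Material – Cryptococcus neoformans yeast cells · Quantity – 5 × 10^6 yeast cells/mL · Buffer or medium – YPD medium · Compound – single dose · Timing – 4 h static compound exposure, 37 °C, read 1 h post-reagent · Signal – adenylate kinase release luminescence · Read-out basis – lysis from increased AK signal · Benchmarks – Clomiphene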
RAD54 inh – RAD54 (human) branch migration inhibition; RAD54 Holliday junction branch migration, FAM/BHQ fluorescence; actives 0.14% (n = 360,000); inhibition, % at 10.4 µM; Q92698;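 active means mean normalized replicate activity at least 40 and at least half of replicates scoring 40 or more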;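 further: 0% = median of neutral control wells and 100% = median of positive control wells; inhibitors cause a drop in the FAM fluorescence signal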
PglD inh – inhibitors of Campylobacter jejuni PglD acetyltransferase. purified PglD enzyme, DTNB colorimetric CoA detection. inhibition, % at 12.5 µM. actives 0.098% (n = 360,000). AID 602405; in the data active means inhibition above about 16%, passing the limit was not always enough
PglD confirm – PglD (C. jejuni) inhibition confirmation. shares compounds with PglD inh. Purified C. jejuni PglD, DTNB absorbance 412 nm. inhibition, % at 20 µM. 320 tested, under 10 active;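 active means mean inhibition across replicates of at least 20% with every single replicate also at 20% or more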;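 further: initial rate of CoA release by acetyl transfer from AcCoA to the UDP-4-amino sugar; 0% = median of neutral control wells and 100% = median of positive control wells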
Numbers without * were called inactive.

Results for CCn1cc(/C=N\NC(=O)c2ccc3c(c2)c(C)c(C)n3Cc2ccccc2)c(C)n1 ?
Cneo AK release: -1; RAD54 inh: -4; PglD inh: 32*; PglD confirm: -5

Results for COCCNC(=O)C[C@@H]1CC[C@H]2[C@@H](COC[C@@H](O)CN2Cc2cccc(-c3ccncc3)c2)O1 ?
Ecoli rRNA inh: 8; RAD52 inh: -3; Cneo AK release: 0; RAD54 inh: 9; PglD inh: 1

Results for CCNC(=O)[C@H]1[C@H](CO)[C@H]2Cn3c(ccc(C4=CCCCC4)c3=O)[C@@H]1N2Cc1ccncc1 ?
Ecoli rRNA inh: 5; RAD52 inh: -13; Cneo AK release: 46; RAD54 inh: 11; PglD inh: 1

How did COCCCNC(=O)c1cccc2c(-c3cccc(C(N)=O)c3)coc12 do in these assays?
Ecoli rRNA inh: -8; RAD52 inh: -5; Cneo AK release: -1; RAD54 inh: -10; PglD inh: 28*; PglD confirm: -4

Results for Cc1ccc2nc(-c3cccc(Br)c3)c(Cc3ccccc3)n2c1 ?
Ecoli rRNA inh: -1; RAD52 inh: -85; Cneo AK release: 4; RAD54 inh: 2; PglD inh: 1

Results for C[C@@H]1CCCCO[C@@H](CN(C)Cc2ccccc2)[C@@H](C)CN([C@@H](C)CO)C(=O)c2cc(NC(=O)Nc3ccc(F)cc3)ccc2O1 ?
Ecoli rRNA inh: -4; RAD52 inh: 36; Cneo AK release: 9; RAD54 inh: -3; PglD inh: -3

What do the screens show for `COC(=O)c1c(C(=O)OC)c(C)n(Cc2cccnc2)c1C`?
Cneo AK release: 0; RAD54 inh: -4; PglD inh: 31*; PglD confirm: -2

What do the screens show for `CCC(NC(=O)NCc1cccnc1)(C(F)(F)F)C(F)(F)F`?
Cneo AK release: -1; RAD54 inh: -4; PglD inh: 20*; PglD confirm: 14

How did O=S(=O)(Nc1ccc(Cl)cc1)c1cccc2nsnc12 do in these assays?
Ecoli rRNA inh: -14; RAD52 inh: 4; Cneo AK release: -6; RAD54 inh: 8; PglD inh: 21*; PglD confirm: -5

How did Fc1ccccc1OCCCn1ccnc1 do in these assays?
Ecoli rRNA inh: 4; RAD52 inh: -11; Cneo AK release: 0; RAD54 inh: -6; PglD inh: -8

What do the screens show for `COc1ccc(-n2cc(CNCCc3ncc(C)[nH]3)c(-c3ccccc3Cl)n2)cc1`?
Ecoli rRNA inh: 3; RAD52 inh: -5; Cneo AK release: -3; RAD54 inh: 3; PglD inh: -2

What do the screens show for `Cn1nnnc1SCCNS(=O)(=O)c1ccccc1`?
Cneo AK release: 12; RAD54 inh: -3; PglD inh: 22*; PglD confirm: inconclusive

Results for Cc1ccc(-n2cc(-c3ccccc3)c3c(=O)[nH]cnc32)cc1 ?
Ecoli rRNA inh: -14; RAD52 inh: -8; Cneo AK release: 1; RAD54 inh: 3; PglD inh: 45*; PglD confirm: 1

Results for O=C(CNS(=O)(=O)c1ccc2ccccc2c1)OCc1nnc(-c2ccccc2)o1 ?
Cneo AK release: 5; RAD54 inh: -1; PglD inh: 34*; PglD confirm: 0

How did CC(C)c1cccc(-c2csc(C(C)(O)c3ccc(F)c(F)c3)n2)c1 (stereo not given) do in these assays?
Ecoli rRNA inh: -4; RAD52 inh: -4; Cneo AK release: 0; RAD54 inh: 7; PglD inh: 24*; PglD confirm: 3

Results for CC(=O)Nc1sc2c(c1CN1CCN(C)CC1)CCCC2 ?
Cneo AK release: 7; RAD54 inh: 5; PglD inh: 59*; PglD confirm: 1

How did COc1cc(C(=O)Nc2nnc(C(F)(F)F)s2)c([N+](=O)[O-])cc1OC do in these assays?
Ecoli rRNA inh: 0; RAD52 inh: -17; Cneo AK release: 1; RAD54 inh: 4; PglD inh: 43*; PglD confirm: 2

How did Cc1cccc(NC(=O)c2sc3nc(-c4ccc(F)cc4)cn3c2C)n1 do in these assays?
Cneo AK release: -1; RAD54 inh: -11; PglD inh: -9

Results for C[C@H](CO)N1C[C@H](C)[C@H](CN(C)S(=O)(=O)c2ccc3c(c2)OCCCO3)OCc2cn(nn2)CCCC1=O ?
Ecoli rRNA inh: -7; RAD52 inh: 10; Cneo AK release: 0; RAD54 inh: 2; PglD inh: 4

Results for CCOc1cc(C(=S)N2CCOCC2)ccc1OC(=O)c1ccc(C)cc1 ?
Ecoli rRNA inh: -23; RAD52 inh: -10; Cneo AK release: 7; RAD54 inh: 8; PglD inh: 45*; PglD confirm: 2

What do the screens show for `CCCNC(=O)[C@H]1[C@H](CO)[C@H]2Cn3c(ccc(C4=CCCC4)c3=O)[C@@H]1N2Cc1ccncc1`?
Ecoli rRNA inh: 1; RAD52 inh: -30; Cneo AK release: -1; RAD54 inh: -16; PglD inh: 1

How did COc1ccc(-c2cnnc(N/N=C/c3ccc(O)c(OC)c3)n2)cc1 do in these assays?
Cneo AK release: 1; RAD54 inh: -14; PglD inh: 26*; PglD confirm: 6

How did COc1ccc(C(=O)Nc2ccc3ccccc3c2)cc1OC do in these assays?
Ecoli rRNA inh: -2; RAD52 inh: -4; Cneo AK release: 0; RAD54 inh: -1; PglD inh: 6

How did O=S(=O)(c1ccccc1)N1CC2(C1)[C@@H](c1ccccc1)[C@@H](CO)N2CC1CC1 do in these assays?
Ecoli rRNA inh: -8

Results for C=C(C)Cn1c(CCn2c3ccccc3c3ccccc32)n[nH]c1=S ?
RAD52 inh: -8

How did CCCCN(CC)CCCNC(=O)c1cn(C)c(=O)c2c1c1ccccc1n2C do in these assays?
Ecoli rRNA inh: 1; RAD52 inh: 18; Cneo AK release: -1; RAD54 inh: 11; PglD inh: -11

Results for COc1cccc(C2CC(c3ccc(Cl)cc3)n3nc(N)nc3N2)c1 (stereo not given) ?
Ecoli rRNA inh: 1; RAD52 inh: -3; Cneo AK release: 1; RAD54 inh: 6; PglD inh: 26*; PglD confirm: 4

Results for C[C@@H]1CN([C@@H](C)CO)C(=O)c2cc(-c3ccccc3)cnc2O[C@@H]1CN(C)C(=O)Nc1ccccc1 ?
Ecoli rRNA inh: -2; Cneo AK release: 1; RAD54 inh: 7; PglD inh: -4
